Among the data in ChEMBL document CHEMBL3112554, “Discovery of simplified N²-substituted pyrazolo[3,4-d]pyrimidine derivatives as novel adenosine receptor antagonists: efficient synthetic approaches, biological evaluations and molecular docking studies” (Bioorg Med Chem, 2014) are Ki and Ratio Ki values, retold here.

The target in one experiment is Adenosine receptor A2a (Homo sapiens, UniProt P29274). The experiment is described as follows: Displacement of [3H]-NECA from human adenosine A2A receptor expressed in CHO cells after 3 hrs by topcount scintillation counting analysis. It counts as cell-based. The method in brief: (§1)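 Radioligand binding to membranes from CHO cells expressing the human receptor, run for 3 h at room temperature. Radioligands were [3H]CCPA for hA1, [3H]NECA for hA2A and [3H]HEMADO for hA3. Nonspecific binding was defined with 1 mM theophylline (hA1) or 100 µM R-PIA (hA2A, hA3). Bound ligand was separated by GF/B filtration and counted. Ki came from nonlinear fitting of competition curves using Cheng-Prusoff, as geometric means of n = 3–6 with 95% CI.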
On the technique in general: In a radioligand displacement assay an active substance lowers the binding of a labelled ligand.

For a further experiment, the species on record is Homo sapiens. The experiment is described as follows: Selectivity ratio of Ki for human adenosine A2A receptor to Ki for human adenosine A3 receptor. An outline of the steps: (§2)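 Ratios of Ki values from displacement assays in CHO cells (3 h, room temperature). The hA1 Ki ([3H]CCPA) or the hA2A Ki ([3H]NECA) was divided by the hA3 Ki ([3H]HEMADO). Each Ki is a geometric mean of n = 3–6.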

The target of another experiment is T1, Adenosine receptor A2b (Homo sapiens, UniProt P29275).
T1 sequence (P29275 whole entry): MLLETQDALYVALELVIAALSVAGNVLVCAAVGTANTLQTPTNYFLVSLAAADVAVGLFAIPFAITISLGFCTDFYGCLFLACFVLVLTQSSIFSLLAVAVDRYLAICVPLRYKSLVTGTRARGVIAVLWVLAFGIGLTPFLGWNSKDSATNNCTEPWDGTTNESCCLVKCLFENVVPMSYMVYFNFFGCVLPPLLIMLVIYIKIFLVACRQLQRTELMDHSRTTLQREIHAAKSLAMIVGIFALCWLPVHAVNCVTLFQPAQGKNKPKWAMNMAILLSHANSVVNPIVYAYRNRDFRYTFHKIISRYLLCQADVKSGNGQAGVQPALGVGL
The experiment in a line: Antagonist activity at human adenosine A2B receptor expressed in CHO cells assessed as inhibition of NECA-induced adenylyl cyclase activity after 20 mins in presence of [alpha-32P]ATP. It counts as functional, cell-based. The method in brief: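 Membranes from CHO cells transfected with the human A2B receptor were incubated for 20 min with 100 nM NECA, 150,000 cpm [α-32P]ATP and test compound at several concentrations. The incubation mixture contained no EGTA and no NaCl. Ki was derived from concentration-dependent inhibition of NECA-stimulated adenylyl cyclase activity (n = 3–6).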

In experiment [1] the target is Adenosine receptors; A1 & A3 (Homo sapiens) (UniProt P30542+P0DMS8). The experiment is described as follows: Selectivity ratio of Ki for human adenosine A1 receptor to Ki for human adenosine A3 receptor. The method in brief:
as §2

The target of a further experiment is T2, Adenosine receptor A3 (Homo sapiens, UniProt P0DMS8).
T2 sequence (P0DMS8 whole entry): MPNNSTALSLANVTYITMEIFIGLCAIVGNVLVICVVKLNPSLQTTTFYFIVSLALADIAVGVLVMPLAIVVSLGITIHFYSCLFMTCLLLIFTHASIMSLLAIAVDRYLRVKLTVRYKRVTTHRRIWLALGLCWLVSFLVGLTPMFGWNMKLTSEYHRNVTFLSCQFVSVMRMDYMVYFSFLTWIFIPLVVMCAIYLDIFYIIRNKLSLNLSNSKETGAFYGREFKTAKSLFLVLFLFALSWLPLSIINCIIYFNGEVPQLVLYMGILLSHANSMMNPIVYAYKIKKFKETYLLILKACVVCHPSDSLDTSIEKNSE
The experiment in a line: Displacement of [3H]-HEMADO from human adenosine A3 receptor expressed in CHO cells after 3 hrs by topcount scintillation counting analysis. It counts as cell-based. The method in brief: as §1

The target of a further experiment is T3, Adenosine receptor A1 (Homo sapiens, UniProt P30542).
T3 sequence (P30542 whole entry): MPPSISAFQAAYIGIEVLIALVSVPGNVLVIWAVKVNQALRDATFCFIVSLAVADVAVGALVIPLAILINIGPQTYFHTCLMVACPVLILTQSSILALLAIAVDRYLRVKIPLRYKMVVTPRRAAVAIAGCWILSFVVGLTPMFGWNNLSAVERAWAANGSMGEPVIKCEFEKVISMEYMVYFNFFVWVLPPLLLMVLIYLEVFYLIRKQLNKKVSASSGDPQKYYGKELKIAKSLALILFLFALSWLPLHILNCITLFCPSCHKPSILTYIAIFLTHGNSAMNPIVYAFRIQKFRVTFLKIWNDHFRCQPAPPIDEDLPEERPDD
The experiment in a line: Displacement of [3H]-CCPA from human adenosine A1 receptor expressed in CHO cells after 3 hrs by topcount scintillation counting analysis. The class given is cell-based. The method in brief:
as §1

The structures appear in SMILES notation.

Adenosine receptor A2a, sequence (P29274 whole entry): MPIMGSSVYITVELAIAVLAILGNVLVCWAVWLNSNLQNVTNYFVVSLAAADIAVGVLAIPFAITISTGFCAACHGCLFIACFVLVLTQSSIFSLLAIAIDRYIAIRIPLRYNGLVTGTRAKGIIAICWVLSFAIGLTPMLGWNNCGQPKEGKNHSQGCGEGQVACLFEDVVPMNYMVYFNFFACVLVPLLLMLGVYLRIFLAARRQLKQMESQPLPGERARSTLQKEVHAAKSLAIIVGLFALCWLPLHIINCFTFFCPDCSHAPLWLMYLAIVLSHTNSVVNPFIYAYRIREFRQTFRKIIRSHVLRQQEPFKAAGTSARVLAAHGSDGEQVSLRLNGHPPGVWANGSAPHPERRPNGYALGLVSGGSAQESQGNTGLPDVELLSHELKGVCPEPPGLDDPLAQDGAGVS

Take `CC(C)n1cc2c(Cl)nc(NC(=O)c3ccc(C(F)(F)F)cc3)nc2n1`: the Ki was 2.7 µM at Adenosine receptor A2a, greater than 20 µM on Adenosine receptor A2b, 10.3 µM on Adenosine receptor A3 and 13.8 µM at Adenosine receptor A1. Also, the Ratio Ki in the experiment filed under Homo sapiens was determined as 0.2; in experiment [1], 1.3.

Consider `Cn1cc2c(Cl)nc(NC(=O)c3ccccc3)nc2n1`, for which the inhibition constant (Ki) on Adenosine receptor A2a was 24.2 µM; on Adenosine receptor A2b, greater than 20 µM; on Adenosine receptor A3, 23.6 µM; at Adenosine receptor A1, greater than 100 µM. The Ratio Ki in the experiment filed under Homo sapiens is 1; in experiment [1], greater than 4.2.

Regarding `Cc1ccc(C(=O)Nc2nc(Cl)c3cn(C)nc3n2)cc1`, the inhibitory constant (Ki) is 12 µM on Adenosine receptor A2a, greater than 20 µM on Adenosine receptor A2b, 13.5 µM on Adenosine receptor A3 and greater than 100 µM at Adenosine receptor A1. The figures for the Ratio Ki (in the experiment listed under Homo sapiens; in experiment [1]) were 0.8 and greater than 7.4, respectively.

Consider `Cc1ccc(C(=O)Nc2nc(Cl)c3cn(CC(C)(C)C)nc3n2)cc1`, for which the Ki on Adenosine receptor A2a was 2.1 µM; at Adenosine receptor A2b, greater than 10 µM; on Adenosine receptor A3 it was 5 µM; at Adenosine receptor A1, 11.1 µM. Also, the Ratio Ki in the experiment listed under Homo sapiens was 0.4; in experiment [1] it was 2.2.

In the case of `Nc1nc(Cl)c2cn(CCc3ccccc3)nc2n1`, the Ki is 3.7 µM on Adenosine receptor A2a, greater than 20 µM at Adenosine receptor A2b, greater than 100 µM at Adenosine receptor A3 and 4.3 µM on Adenosine receptor A1. For the same molecule, the Ratio Ki in the experiment filed under Homo sapiens is greater than 0.03.

As to `Cn1cc2c(Cl)nc(NC(=O)c3ccc(C(F)(F)F)cc3)nc2n1`, the Ki on Adenosine receptor A2a was 25.6 µM; at Adenosine receptor A2b it was greater than 20 µM; on Adenosine receptor A3, 33.5 µM; at Adenosine receptor A1 it was greater than 100 µM. Moreover, the Ratio Ki in the experiment listed under Homo sapiens was 0.7; in experiment [1], greater than 2.9.

Consider `O=C(c1ccccc1)N(C(=O)c1ccccc1)c1nc(Cl)c2cn(CCc3ccccc3)nc2n1`, for which the Ki on Adenosine receptor A2a is 5.4 µM; on Adenosine receptor A2b, greater than 20 µM; at Adenosine receptor A3 it was 2.9 µM; on Adenosine receptor A1, greater than 100 µM. In addition, the Ratio Ki was 2 in the experiment listed under Homo sapiens and greater than 34.5 in experiment [1].

Regarding `Cn1cc2c(Cl)nc(NC(=O)Cc3ccccc3)nc2n1`, the Ki is 29.9 µM at Adenosine receptor A2a, greater than 20 µM at Adenosine receptor A2b, 6.6 µM on Adenosine receptor A3 and 16.3 µM on Adenosine receptor A1. Besides, the Ratio Ki in the experiment listed under Homo sapiens was 4.5; in experiment [1], 2.4.

As to `O=C(Cc1ccccc1)Nc1nc(Cl)c2cn(CCc3ccccc3)nc2n1`, the inhibitory constant (Ki) on Adenosine receptor A2a is 8.6 µM; at Adenosine receptor A2b, greater than 20 µM; on Adenosine receptor A3, 11.4 µM; at Adenosine receptor A1, 6.5 µM. Moreover, the Ratio Ki in the experiment listed under Homo sapiens is 0.7; in experiment [1], 0.5.

Regarding `CC(C)n1cc2c(Cl)nc(N)nc2n1`, the Ki was 3.3 µM at Adenosine receptor A2a, greater than 10 µM at Adenosine receptor A2b, greater than 100 µM on Adenosine receptor A3 and 9 µM on Adenosine receptor A1. Further, the Ratio Ki in the experiment listed under Homo sapiens is 0.03.

`CC(C)(C)Cn1cc2c(Cl)nc(NC(=O)c3ccc(F)cc3)nc2n1`: the inhibitory constant (Ki) at Adenosine receptor A2a was 2.2 µM; on Adenosine receptor A2b it was greater than 10 µM; at Adenosine receptor A3, 5.9 µM; at Adenosine receptor A1 it was 16.5 µM. The Ratio Ki in the experiment listed under Homo sapiens was 0.3; in experiment [1], 2.7.

On to `CC(C)n1cc2c(Cl)nc(NC(=O)c3ccccc3)nc2n1`, for which the inhibitory constant (Ki) is 4.6 µM on Adenosine receptor A2a, greater than 20 µM at Adenosine receptor A2b, 12.8 µM on Adenosine receptor A3 and 19.6 µM on Adenosine receptor A1. Besides, the Ratio Ki is 0.3 in the experiment filed under Homo sapiens and 1.5 in experiment [1].

Turning to `CC(C)(C)Cn1cc2c(Cl)nc(N)nc2n1`, the inhibitory constant (Ki) on Adenosine receptor A2a is 4.1 µM; on Adenosine receptor A2b it was greater than 10 µM; at Adenosine receptor A3 it was greater than 60 µM; at Adenosine receptor A1, 12 µM. Also, the Ratio Ki in the experiment listed under Homo sapiens is greater than 0.6.

In the case of `Cn1cc2c(Cl)nc(N)nc2n1`, the Ki at Adenosine receptor A2a is 9.1 µM; at Adenosine receptor A2b it was greater than 20 µM; at Adenosine receptor A3 it was greater than 100 µM; at Adenosine receptor A1, 29.7 µM. Further, the Ratio Ki in the experiment listed under Homo sapiens is greater than 0.09.

The Ki is the dissociation constant of the complex between target and ligand, obtained from inhibition or displacement.
